Source: paper PMC5352984 (Journal of medicinal chemistry, 2017)
Each block holds one molecule with its values, some of them ahead of it.

What was measured:
GLP = settings: cited from earlier work
G9a = biological target: T1, G9a (Homo sapiens, UniProt Q96KQ7); assay: G9a scintillation proximity methyltransferase assay; assay type: biochemical; settings: ratio of IC50 versus compound 14
T1 sequence (Q96KQ7 1-1210): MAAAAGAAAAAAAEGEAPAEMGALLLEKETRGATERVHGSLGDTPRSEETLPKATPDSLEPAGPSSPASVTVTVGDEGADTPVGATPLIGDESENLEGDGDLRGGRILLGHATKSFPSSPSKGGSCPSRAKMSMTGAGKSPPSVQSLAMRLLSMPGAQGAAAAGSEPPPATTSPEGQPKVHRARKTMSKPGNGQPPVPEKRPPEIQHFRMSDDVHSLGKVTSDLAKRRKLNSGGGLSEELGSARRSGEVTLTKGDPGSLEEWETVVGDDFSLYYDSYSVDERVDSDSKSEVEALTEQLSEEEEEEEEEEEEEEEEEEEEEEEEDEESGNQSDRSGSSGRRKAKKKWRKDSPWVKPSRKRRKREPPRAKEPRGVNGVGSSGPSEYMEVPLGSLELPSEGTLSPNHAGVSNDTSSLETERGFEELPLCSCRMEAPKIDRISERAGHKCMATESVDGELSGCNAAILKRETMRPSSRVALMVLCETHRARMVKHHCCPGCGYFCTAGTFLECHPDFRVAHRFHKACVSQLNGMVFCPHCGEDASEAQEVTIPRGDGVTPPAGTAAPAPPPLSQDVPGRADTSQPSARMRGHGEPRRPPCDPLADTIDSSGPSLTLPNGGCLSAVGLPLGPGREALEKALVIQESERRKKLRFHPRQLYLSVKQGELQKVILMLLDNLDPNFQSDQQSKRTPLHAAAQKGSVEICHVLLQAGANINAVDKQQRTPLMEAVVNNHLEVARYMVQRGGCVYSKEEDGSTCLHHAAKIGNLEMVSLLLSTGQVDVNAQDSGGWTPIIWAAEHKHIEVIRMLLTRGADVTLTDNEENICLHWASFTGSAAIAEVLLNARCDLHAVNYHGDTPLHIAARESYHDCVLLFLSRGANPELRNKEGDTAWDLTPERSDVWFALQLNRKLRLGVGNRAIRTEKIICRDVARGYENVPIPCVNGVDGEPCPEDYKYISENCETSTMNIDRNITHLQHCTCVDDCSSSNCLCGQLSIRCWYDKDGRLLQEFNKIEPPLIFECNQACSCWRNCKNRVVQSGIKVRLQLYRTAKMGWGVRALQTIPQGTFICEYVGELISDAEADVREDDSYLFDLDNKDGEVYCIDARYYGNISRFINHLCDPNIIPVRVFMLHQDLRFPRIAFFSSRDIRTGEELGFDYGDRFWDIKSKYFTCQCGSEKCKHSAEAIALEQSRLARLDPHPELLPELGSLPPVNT

[1] = test system: 29 PKMTs, PRMTs, DNMTs, and RNMTs; assay: Selectivity assays against a methyltransferase panel; assay type: biochemical
Summary of the method: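 Quenched with 7.5 M guanidine HCl, diluted in 20 mM Tris pH 8.0, FlashPlate counted after 1 h. DOT1L, ASH1L, DNMT3A/3L, DNMT3B/3L: 1 h RT, TCA filter capture, washes, scintillation count. No-compound = 100%, no-enzyme = 0%.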

SMILES: COc1cc2nc(N3CCCN(C)CC3)nc(NC3CCN(Cc4ccccc4)CC3)c2cc1OC [Compound 1]
selectivity for GLP over G9a (GLP): 3–5 fold

potency increase for G9a compared with 14 (G9a): 21 fold
SMILES: COc1cc2nc(N3CCCN(C)CC3)nc(NC3CCN(C)CC3)c2cc1OC [Compound 15, 6,7-Dimethoxy-2-(4-methyl-1,4-diazepan-1-yl)-N-(1-methylpiperidin-4-yl)quinazolin-4-amine]

inhibition of 29 methyltransferases ([1]; compound at 10 μM): did not inhibit
SMILES: COc1cc2nc(N3CCOCC3)nc(NC3CCN(C)CC3)c2cc1OC [Compound 4, 6,7-Dimethoxy-N-(1-methylpiperidin-4-yl)-2-morpholinoquinazolin-4-amine]

SMILES: CCCCCCNc1nc(NC2CCN(C)CC2)c2cc(OC)c(OC)cc2n1 [Compound 18, N^2-Hexyl-6,7-dimethoxy-N^4-(1-methylpiperidin-4-yl)quinazoline-2,4-diamine]
inhibition of 29 methyltransferases ([1]; compound at 1 μM): did not inhibit
